Measured values reported in article PMC3899454 (Clinical Drug Investigation, 2013).

Key:
[1] = cited from earlier work
[2] = compared with insulin glargine; cited from earlier work
[3] = Safety and tolerability after a single dose; assay type: in vivo, human; conditions: 24 subjects
Procedure, shortened: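 Single 0.4 U/kg s.c. thigh dose given at 0800–1000 h. Safety assessed by adverse events (severity and relationship graded by investigator), physical examination, vital signs, ECG, biochemistry, hematology, urinalysis and hypoglycemia. Confirmed hypoglycemia: plasma glucose <3.1 mmol/L or ADA 'severe'. Treatment-emergent: onset from dosing to 7 days post-dose. Blood glucose sampled to 120 h.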

insulin lispro
Effect of hepatic dysfunction on glucodynamic response [1]: did not appear to affect the glucodynamic response

insulin detemir
Pharmacokinetics in subjects with renal or hepatic impairment [1]: no clinically relevant difference in pharmacokinetics

insulin degludec
Pharmacokinetic properties in subjects with renal impairment ([1]; varying degrees of impaired renal function): pharmacokinetic properties were also preserved in subjects with renal impairment | Variability of glucose-lowering effect [2]: four times less variable glucose-lowering effect | Adverse events (other than hypoglycemia) or medical events of special interest ([3]; single s.c. dose 0.4 U/kg): No adverse events | Injection-site reactions ([3]; single s.c. dose 0.4 U/kg into the thigh): No injection-site reactions were reported | Severe hypoglycemic episodes ([3]; single s.c. dose 0.4 U/kg, ADA definition of severe): none of these episodes were categorized as severe

insulin aspart
Impact of hepatic impairment and renal impairment on pharmacokinetics ([1]; single-dose pharmacokinetic studies): no significant impact
